AI-2 QS mod: Vibrio harveyi AI-2 quorum sensing modulators, primary screen, JMH597 strain, luminescence/OD600 ratio; AID 2094, 2009; activity change, % at 7.5 µM; 0.4% of 300,000 active; Vibrio harveyi JMH597 AI-2 luminescence/OD600 ratio, 9 h; hits give low values; strain lacks LuxN and CqsS sensors; 0 = neutral-control median; in the data active means activity change below about -75%, passing the limit was not always enough; inconclusive means no clear call, values can overlap the other calls;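 further: luminescence divided by OD600 gain over 9 h not by final OD600 alone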
Runt-SMMHC FRET: inhibitors of RUNX1 Runt–CBFb-SMMHC binding, primary screen, biochemical, FRET, Cerulean-Runt, Venus-CBFb-SMMHC, uHTS; 0.74% of 220,000 active; Runt-related transcription factor 1 (Homo sapiens) + Core-binding factor subunit beta …; inhibition, % at 20 µM; Cerulean-Runt/Venus-CBFb-SMMHC FRET ratio 530/480, 1 h;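 active means mean inhibition across duplicate retests at 20 µM reaching about 50%, limit read from the data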;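 further: inhibitors lower the FRET ratio by blocking Runt binding to CBFb-SMMHC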
Wee1 stabilizer: Wee1 degradation inhibitors, primary screen, cell-based, HeLa, Wee1K328M-luciferase, luminescence. reporter increase, % at 5 µM. 1.2% of 220,000 active. AID 1321, 2008. HeLa Luc-Wee1K328M stability; 100% = proteasome inhibitor MG132 effect. Wee1-like protein kinase (Homo sapiens), P30291;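 active means activation above the mean of all tested compounds plus 3 SD, set per screening run, cut at about 8.8% in these data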;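 further: cells exposed to compound for 20 h before luminescence read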
RanGTP-Impb inh: inhibitors of RanGTP-importin-beta interaction, primary screen, biochemical, FRET, CFP-Ran, YFP-importin-beta, homogeneous; AID 2216, 2009; 1.1% of 300,000 active; cell-free CFP-Ran/YFP-importin-beta FRET ratio; inhibition, % (test concentration not listed);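 active means more than half of the replicate wells show a fall in the fluorescence ratio signal beyond about 16%, limit read from the data, passing the limit was not always enough; inconclusive means exactly half of the replicate wells pass the set limit; inactive means fewer than half of replicates pass the limit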
KLK7 zymogen act: proKLK7 zymogen activators, primary screen, biochemical, fluorescence intensity | Kallikrein-7 (Homo sapiens), P49862 | purified proKLK7, EDANS-DABCYL substrate fluorescence; 100% is mature enzyme control, 0% vehicle | activation, % at 7 µM | 0.9% of 370,000 active | AID 652039, 2013;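 active means activation above the mean of all tested compounds plus 3 SD, computed per campaign excluding outliers beyond control limits, cut at about 13% in these data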
Target sequence (P49862 whole entry, looked up): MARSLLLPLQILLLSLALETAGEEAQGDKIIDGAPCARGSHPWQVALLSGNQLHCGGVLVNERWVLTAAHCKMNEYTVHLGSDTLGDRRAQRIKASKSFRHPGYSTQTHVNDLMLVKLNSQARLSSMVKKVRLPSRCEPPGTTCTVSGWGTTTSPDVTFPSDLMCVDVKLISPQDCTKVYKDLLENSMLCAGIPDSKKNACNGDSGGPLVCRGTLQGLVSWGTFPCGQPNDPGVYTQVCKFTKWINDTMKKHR
Runt-CBFb FRET: inhibitors of RUNX1 Runt–CBFb binding, primary screen, biochemical, FRET, Cerulean-Runt, Venus-CBFb, uHTS. 0.46% of 220,000 active. AID 1496, 2009. Cerulean-Runt/Venus-CBFb FRET ratio 530/480, 1 h. inhibition, % at 20 µM;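 active means inhibition over about 50% at 20 µM in the single-dose screen, limit read from the data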
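Reagent – Venus-CBFb binding partner, 100 nM · Assay system – Cerulean-tagged RUNX1 Runt domain (FRET donor) fusion protein · Input – 100 nM per protein · Incubation – two 1 h room-temperature incubations shielded from light · Measured by – FRET fluorescence · Medium – Tris buffer pH 7.5 with salts and BSA · Benchmarks – unlabeled CBFb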
Hits are given with their value. A selection: hits, their analogues and other compounds. The true share with any hit is near 2.9%.

Screening CC(C)CCn1c(N)c(C(=O)NCc2cccs2)c2nc3ccccc3nc21 returned AI-2 QS mod inactive, Runt-SMMHC FRET inactive, Wee1 stabilizer inactive, RanGTP-Impb inh 50 and Runt-CBFb FRET inactive.
Screening COc1cc(/C=C/[N+](=O)[O-])ccc1OC(=O)c1cccnc1 returned AI-2 QS mod inactive, RanGTP-Impb inh inactive and KLK7 zymogen act inactive.
For COc1ccc(C(c2nnnn2-c2ccc3c(c2)OCCO3)N2CCC3(CC2)C(=O)NCN3c2ccccc2)cc1 (stereo not given) the results were KLK7 zymogen act inactive.
NC1=Nc2ccccc2Oc2ccccc21 was read as AI-2 QS mod inactive, Runt-SMMHC FRET inactive, Wee1 stabilizer 10, RanGTP-Impb inh inactive, KLK7 zymogen act inactive and Runt-CBFb FRET inactive.
Cc1ccsc1C(=O)C1CCCN(Cc2ccn[nH]2)C1 (stereo not given) was read as AI-2 QS mod inactive, Runt-SMMHC FRET inactive, Wee1 stabilizer inactive, RanGTP-Impb inh inactive, KLK7 zymogen act inactive and Runt-CBFb FRET inactive.
COCCNC(=O)c1c(N)n(CCC(C)C)c2nc3ccccc3nc12 was read as AI-2 QS mod inactive, Runt-SMMHC FRET 59, Wee1 stabilizer inactive, RanGTP-Impb inh 82, KLK7 zymogen act inactive and Runt-CBFb FRET inactive.
For CC1=CC(C)CC(C)OC(=O)CC(c2ccc(O)cc2)NC(=O)C(Cc2c(Br)[nH]c3ccccc23)N(C)C(=O)C(C)NC(=O)C(C)C1 (stereo not given) the results were KLK7 zymogen act inactive.
COC(=O)C1=C(c2ccc(F)cc2OCc2ccccc2)C[C@@H]2CC[C@H]1N2C(=O)NC1Cc2ccccc2C1 was read as KLK7 zymogen act inactive.
Screening COc1cc2c(cc1/C=C/[N+](=O)[O-])OCO2 returned AI-2 QS mod inactive, Runt-SMMHC FRET inactive, Wee1 stabilizer 11, RanGTP-Impb inh inactive, KLK7 zymogen act inactive and Runt-CBFb FRET inactive.
Screening Nc1c(C(=O)OCC2CCCO2)c2nc3ccccc3nc2n1Cc1cccs1 (stereo not given) returned AI-2 QS mod inactive, Runt-SMMHC FRET 85, Wee1 stabilizer inactive, RanGTP-Impb inh inconclusive, KLK7 zymogen act inactive and Runt-CBFb FRET inactive.
CCNC(=S)N1CCn2cccc2C1c1cccnc1 (stereo not given) was read as AI-2 QS mod inactive, Runt-SMMHC FRET inactive, Wee1 stabilizer inactive, RanGTP-Impb inh inactive, KLK7 zymogen act inactive and Runt-CBFb FRET inactive.
For CCC1(c2ccccc2)C(=O)NC(=O)NC1=O the results were KLK7 zymogen act inactive.
For CC(C)[C@]12CC(=O)[C@H](C)[C@H]1C2 the results were KLK7 zymogen act inactive.
For Cc1nc2c(=O)n(C)c(=O)nc-2n(C)n1 the results were AI-2 QS mod -95, Runt-SMMHC FRET inactive, Wee1 stabilizer inactive, RanGTP-Impb inh inactive, KLK7 zymogen act inactive and Runt-CBFb FRET inactive.
Screening O=P(Oc1ccc(-c2ccccc2)cc1)(N1CC1)N1CC1 returned KLK7 zymogen act inactive.
`Cc1ccccc1OP(=O)(Oc1ccccc1C)N1CCOCC1` gave KLK7 zymogen act inactive.
Cn1c(O)c(/C=N/N2CCCCC2)c(=O)[nH]c1=O was read as AI-2 QS mod inactive, Runt-SMMHC FRET inactive, Wee1 stabilizer inactive, RanGTP-Impb inh inactive, KLK7 zymogen act inactive and Runt-CBFb FRET inactive.
CCCCNC(=O)c1c(N)n(CCCOC)c2nc3ccccc3nc12 was read as AI-2 QS mod inactive, Runt-SMMHC FRET 54, Wee1 stabilizer inactive, RanGTP-Impb inh 106, KLK7 zymogen act inactive and Runt-CBFb FRET inactive.
